ChEMBL document CHEMBL4425169 (ACS Med Chem Lett, 2016)
Calls of active or inactive are those of the source. The calls are words filed in the database; no cut-off is given here.

What was measured:
[1] = biological target: T1, Voltage-gated inwardly rectifying potassium channel KCNH2 (Homo sapiens, UniProt Q12809); assay: Displacement of [35S]MK-499 from human ERG
[2] = biological target: T1, Voltage-gated inwardly rectifying potassium channel KCNH2; assay: Inhibition of human ERG after 6 mins by electrophysiological assay
[3] = system: Rattus norvegicus; assay: Diuretic activity in Sprague-Dawley rat at 10 mg/kg via oral gavage administered 30 mins prior to void induction by loading saline measured upto 4 hrs relative to vehicle treated control; format: functional
Procedure, shortened: (§1)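 Acute 4 h study in Sprague-Dawley rats after oral dosing, n = 5 per group. Urine volume and sodium and potassium excretion were expressed as fold increase over vehicle-treated animals. Significance was tested versus vehicle (p < 0.05 or p < 0.01).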

[4] = system: Rattus norvegicus; assay: Natriuretic activity in Sprague-Dawley rat at 3 mg/kg via oral gavage administered 30 mins prior to void induction by loading saline measured upto 4 hrs relative to vehicle treated control; format: functional
Procedure, shortened: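 Acute 4 h diuresis/natriuresis study in SD rats given a single oral dose, n = 5 per group. Urinary sodium output is expressed as fold increase over vehicle-treated animals, with significance tested against vehicle.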

[5] = system: Rattus norvegicus; assay: Natriuretic activity in Sprague-Dawley rat at 10 mg/kg via oral gavage administered 30 mins prior to void induction by loading saline measured upto 4 hrs relative to vehicle treated control; format: functional; procedure, shortened: as §1
[6] = system: Rattus norvegicus; assay: Diuretic activity in Sprague-Dawley rat at 1 mg/kg via oral gavage administered 30 mins prior to void induction by loading saline measured upto 4 hrs relative to vehicle treated control; format: functional
Procedure, shortened: (§2)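 Acute rat diuresis model in male-unspecified Sprague-Dawley rats, single oral dose, urine collected over 4 h. Urine volume, sodium excretion and potassium excretion expressed as fold increase over vehicle-treated controls; n = 5 per group; significance tested against vehicle.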

[7] = system: Rattus norvegicus; assay: Natriuretic activity in Sprague-Dawley rat at 0.3 mg/kg via oral gavage administered 30 mins prior to void induction by loading saline measured upto 4 hrs relative to vehicle treated control; format: functional; procedure, shortened: as §2
[8] = system: Rattus norvegicus; assay: Kaliuretic activity in Sprague-Dawley rat at 3 mg/kg via oral gavage administered 30 mins prior to void induction by loading saline measured upto 4 hrs relative to vehicle treated control; format: functional; procedure, shortened: as §2
[9] = system: Rattus norvegicus; assay: Kaliuretic activity in Sprague-Dawley rat at 10 mg/kg via oral gavage administered 30 mins prior to void induction by loading saline measured upto 4 hrs relative to vehicle treated control; format: functional; procedure, shortened: as §2
[10] = system: Rattus norvegicus; assay: Kaliuretic activity in Sprague-Dawley rat at 0.3 mg/kg via oral gavage administered 30 mins prior to void induction by loading saline measured upto 4 hrs relative to vehicle treated control; format: functional; procedure, shortened: as §2
[11] = Clearance in rat at 1 mg/kg, iv or 2 mg/kg, po; format: ADME, organism-based; details: in vivo
Procedure, shortened: (§3)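 Rats dosed once at 1 mg/kg IV and, separately, 2 mg/kg PO, with n = 3. Derived parameters were plasma clearance, Vdss, dose-normalized oral AUC (μM·h·kg/mg), half-life, and oral bioavailability (F%).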

[12] = Volume of distribution at steady state in rat at 1 mg/kg, iv or 2 mg/kg, po; format: ADME, organism-based; details: in vivo, read-out: Vdss; procedure, shortened: as §3
[13] = Dose normalized AUC in rat at 2 mg/kg, po; format: ADME, organism-based; details: in vivo; procedure, shortened: as §3
[14] = Oral bioavailability in rat at 2 mg/kg; format: ADME, organism-based; details: in vivo; procedure, shortened: as §3
[15] = Dose normalized AUC in dog at 2 mg/kg, po; format: ADME, organism-based, Canis lupus familiaris; details: in vivo
[16] = Half life in dog at 1 mg/kg, iv or 2 mg/kg, po; format: ADME, organism-based, Canis lupus familiaris; details: in vivo
[17] = Clearance in rhesus monkey at 1 mg/kg, iv or 2 mg/kg, po; format: ADME, organism-based, Macaca mulatta; details: in vivo
[18] = Volume of distribution at steady state in rhesus monkey at 1 mg/kg, iv or 2 mg/kg, po; format: ADME, organism-based, Macaca mulatta; details: in vivo, read-out: Vdss
[19] = Dose normalized AUC in rhesus monkey at 2 mg/kg, po; format: ADME, organism-based, Macaca mulatta; details: in vivo
[20] = Drug metabolism in monkey hepatocytes assessed as oxidation at 1 uM measured at 120 mins; format: ADME, cell-based, Macaca mulatta, Hepatocyte; details: rhesus monkey, 2 h
[21] = Drug metabolism in rat hepatocytes assessed as lactone hydrolysis at 1 uM measured at 120 mins; format: ADME, cell-based, Hepatocyte; details: read-out: Drug metabolism
[22] = Drug metabolism in dog hepatocytes assessed as lactone hydrolysis at 1 uM measured at 120 mins; format: ADME, cell-based, Canis lupus familiaris, Hepatocyte; details: read-out: Drug metabolism
[23] = Drug metabolism in monkey hepatocytes assessed as lactone hydrolysis at 1 uM measured at 120 mins; format: ADME, cell-based, Macaca mulatta, Hepatocyte; details: rhesus monkey, read-out: Drug metabolism
[24] = Drug metabolism in rat hepatocytes assessed as glucuronidation at 1 uM measured at 120 mins; format: ADME, cell-based, Hepatocyte; details: read-out: Drug metabolism
[25] = Drug metabolism in human hepatocytes assessed as glucuronidation at 1 uM measured at 120 mins; format: ADME, cell-based, Hepatocyte; details: read-out: Drug metabolism
[26] = Half life in human; format: ADME
[27] = biological target: T2, ATP-sensitive inward rectifier potassium channel 10 (Homo sapiens) (UniProt P78508); assay: Inhibition of Kir4.1 (unknown origin) upto 30 uM
T2 sequence (whole entry): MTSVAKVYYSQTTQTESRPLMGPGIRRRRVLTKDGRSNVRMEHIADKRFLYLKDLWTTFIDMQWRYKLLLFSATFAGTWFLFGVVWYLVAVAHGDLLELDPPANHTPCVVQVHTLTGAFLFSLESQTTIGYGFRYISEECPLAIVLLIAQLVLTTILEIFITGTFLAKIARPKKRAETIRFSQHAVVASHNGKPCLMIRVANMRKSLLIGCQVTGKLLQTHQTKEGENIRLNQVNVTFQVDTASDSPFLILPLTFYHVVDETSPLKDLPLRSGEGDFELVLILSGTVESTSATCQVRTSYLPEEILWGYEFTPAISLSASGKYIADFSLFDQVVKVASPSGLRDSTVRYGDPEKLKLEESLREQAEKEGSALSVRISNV

[28] = biological target: T3, Sodium-dependent serotonin transporter (Homo sapiens, UniProt P31645); assay: Inhibition of human SERT
[29] = biological target: T3, Sodium-dependent serotonin transporter; assay: Inhibition of [3H]-serotonin uptake at human SERT transfected in HEK293 cells; format: cell-based
[30] = Cardiotoxicity in vagotomized cardiovascular dog model assessed as effect on heart rate at plasma concentration <= 11.6 uM at 1 to 7 mg/kg, iv administered during three sequential 30 min periods; format: toxicity, organism-based, Canis lupus familiaris; details: in vivo, 0.5 h
Procedure, shortened: (§4)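 Anesthetized, vagotomized dogs received IV infusions over sequential periods at 1, 2 and 7 mg/kg (10 mg/kg cumulative). Heart rate, mean arterial pressure and ECG intervals (PR, QRS, QT/QTc) were recorded predose and during each infusion period. Plasma concentrations were measured.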

[31] = Cardiotoxicity in vagotomized cardiovascular dog model assessed as effect on PR interval at plasma concentration <= 11.6 uM at 1 to 7 mg/kg, iv administered during three sequential 30 min periods; format: toxicity, organism-based, Canis lupus familiaris; details: in vivo, 0.5 h; procedure, shortened: as §4
[32] = Cardiotoxicity in vagotomized cardiovascular dog model assessed as effect on QRS complex at plasma concentration <= 11.6 uM at 1 to 7 mg/kg, iv administered during three sequential 30 min periods; format: toxicity, organism-based, Canis lupus familiaris; details: in vivo, 0.5 h; procedure, shortened: as §4
[33] = system: Rattus norvegicus; assay: Antihypertensive activity in spontaneously hypertensive rat assessed as reduction in systolic blood pressure administered via oral gavage once daily for 4 days measured on day 4 by telemetry; format: functional, organism-based
[34] = system: Rattus norvegicus; assay: Antihypertensive activity in spontaneously hypertensive rat assessed as reduction in systolic blood pressure at 1 mg/kg via oral gavage qd administered for 4 days measured on day 4 by telemetry (reference value: 2.5 +/- 2.2 mmHg); format: functional
[35] = Drug metabolism in bile duct cannulated rat assessed as glucuronidation; format: ADME

T1 sequence (Q12809 whole entry): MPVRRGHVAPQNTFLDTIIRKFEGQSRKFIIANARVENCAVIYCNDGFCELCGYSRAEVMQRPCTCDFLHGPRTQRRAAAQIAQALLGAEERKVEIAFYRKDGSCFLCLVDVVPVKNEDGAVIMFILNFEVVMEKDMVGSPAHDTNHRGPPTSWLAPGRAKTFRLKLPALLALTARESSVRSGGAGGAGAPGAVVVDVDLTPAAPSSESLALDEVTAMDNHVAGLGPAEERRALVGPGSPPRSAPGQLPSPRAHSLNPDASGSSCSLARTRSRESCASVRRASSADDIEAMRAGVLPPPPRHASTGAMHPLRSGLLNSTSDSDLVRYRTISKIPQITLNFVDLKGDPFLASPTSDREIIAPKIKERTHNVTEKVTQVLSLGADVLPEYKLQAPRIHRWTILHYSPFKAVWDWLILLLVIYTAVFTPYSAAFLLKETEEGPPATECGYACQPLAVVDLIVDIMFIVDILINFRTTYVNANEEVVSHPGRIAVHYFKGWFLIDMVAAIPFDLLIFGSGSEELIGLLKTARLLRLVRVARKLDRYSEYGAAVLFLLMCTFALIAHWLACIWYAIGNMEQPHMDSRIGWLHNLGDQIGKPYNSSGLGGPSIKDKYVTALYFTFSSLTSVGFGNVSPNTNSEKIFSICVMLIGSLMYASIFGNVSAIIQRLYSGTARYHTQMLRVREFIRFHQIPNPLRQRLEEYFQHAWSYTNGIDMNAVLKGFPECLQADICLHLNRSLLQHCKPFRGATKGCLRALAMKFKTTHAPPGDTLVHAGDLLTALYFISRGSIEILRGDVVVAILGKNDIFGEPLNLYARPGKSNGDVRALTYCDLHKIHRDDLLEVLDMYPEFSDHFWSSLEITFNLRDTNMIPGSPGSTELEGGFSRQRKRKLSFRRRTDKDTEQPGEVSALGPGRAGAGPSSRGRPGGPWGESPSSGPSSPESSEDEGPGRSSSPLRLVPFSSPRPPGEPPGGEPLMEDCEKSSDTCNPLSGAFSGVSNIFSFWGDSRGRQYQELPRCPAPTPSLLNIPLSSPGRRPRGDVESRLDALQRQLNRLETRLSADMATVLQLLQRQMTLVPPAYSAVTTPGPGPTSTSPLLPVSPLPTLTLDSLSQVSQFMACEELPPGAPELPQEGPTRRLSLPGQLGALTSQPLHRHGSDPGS
T3 sequence (P31645 whole entry): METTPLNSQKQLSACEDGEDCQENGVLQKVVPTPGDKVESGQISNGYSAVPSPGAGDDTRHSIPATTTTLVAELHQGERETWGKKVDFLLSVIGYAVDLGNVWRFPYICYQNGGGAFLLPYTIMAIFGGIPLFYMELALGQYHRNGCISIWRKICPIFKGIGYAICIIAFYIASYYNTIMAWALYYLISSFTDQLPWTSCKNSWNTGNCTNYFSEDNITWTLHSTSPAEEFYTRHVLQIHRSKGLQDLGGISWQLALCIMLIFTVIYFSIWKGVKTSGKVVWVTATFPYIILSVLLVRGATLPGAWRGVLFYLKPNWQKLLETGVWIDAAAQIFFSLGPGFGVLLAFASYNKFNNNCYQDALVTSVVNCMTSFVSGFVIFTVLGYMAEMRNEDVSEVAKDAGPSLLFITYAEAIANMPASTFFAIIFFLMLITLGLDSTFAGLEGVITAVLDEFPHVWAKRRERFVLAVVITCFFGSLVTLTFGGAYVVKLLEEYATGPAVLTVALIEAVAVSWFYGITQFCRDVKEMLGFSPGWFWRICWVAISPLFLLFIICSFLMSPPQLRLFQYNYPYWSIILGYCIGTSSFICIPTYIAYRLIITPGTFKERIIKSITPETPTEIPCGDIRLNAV

In the case of `Cc1c([C@@H](O)CN2CCN(C[C@H](O)c3ccc4c(c3C)COC4=O)CC2)ccc2c1COC2=O` [MK-7145], the IC50 [1] is reported as 23 µM, the IC50 [2] is reported as 22 µM and the “fold change (FC)” value [3] is reported as 9.4. For the same compound, the “fold change (FC)” value [4] was 8, the “fold change (FC)” value [5] was 8.5 and the “fold change (FC)” value [6] was 8.6. For the same compound, the “fold change (FC)” value [7] was 6.2, the “fold change (FC)” value [8] was 1.4 and the “fold change (FC)” value [9] was 1.7. For the same compound, the “fold change (FC)” value [10] was 2.1, the clearance [11] was 56 mL/min/kg and the Vd [12] was 3.8 L/kg. For the same compound, the AUC/dose [13] was 0.14 µM·kg·h/mg, the bioavailability [14] was 21% and the AUC/dose [15] was 0.32 µM·kg·h/mg. The half-life [16] was 1.7 h, the clearance [17] was 29 mL/min/kg and the Vd [18] was 6.7 L/kg. For the same compound, the AUC/dose [19] was 0.3 µM·kg·h/mg, the Drug metabolism [20] was 15 to 37% and the metabolised at 2 h, 1 µM [21] was < 1%. The metabolised at 2 h, 1 µM [22] was < 1%, the metabolised at 2 h, 1 µM [23] was < 1% and the metabolised at 2 h, 1 µM [24] was < 1%. For the same compound, the metabolised at 2 h, 1 µM [25] was < 1%, the half-life [26] was 5 h and the inhibition [27] was “inactive”. For the same compound, the IC50 [28] was 0.12 µM, the IC50 [29] was 2.4 µM and the Activity [30] was “Non-Toxic”. The Activity [31] was “Non-Toxic”, the Activity [32] was “Non-Toxic” and the Activity [33] was “Dose-dependent effect”. For the same compound, the Activity [34] was 9.4 mmHg and the Drug metabolism [35] was “Metabolite_Detected”.
